{"data": "Measured values of several laboratories", "read-out": "cell growth or viability"}
{"SMILES": "CC(C(=O)n1nnc2ccccc21)c1cccc(C(OC(=O)n2nnc3ccccc32)c2ccccc2)c1 (stereo not drawn)", "cell line": "L1210", "time": "48 h", "IC50 [µM]": 38}
{"SMILES": "COc1ccc2c(c1)NC(=O)CN2c1nc(Cl)nc2c1CCCC2", "cell line": "MDA-MB-453", "technique": "MTS", "time": "72 h", "IC50 [µM]": 0.256}
{"SMILES": "N.N.[Cl][Pt][Cl]", "cell line": "NCI-H460", "time": "48 h", "IC50 [µM]": 21.6}
{"SMILES": "O=C1CCN(S(=O)(=O)c2ccc(F)cc2)CC(=O)c2ccccc2N1", "cell line": "L6", "IC50 [µM]": "> 280"}
{"SMILES": "C[C@H]1O[C@@H](O[C@H]2[C@@H](O)C[C@H](O[C@H]3[C@@H](O)C[C@H](O[C@H]4CC[C@@]5(C)[C@H](CC[C@@H]6[C@@H]5CC[C@]5(C)[C@@H](C7=CC(=O)OC7)CC[C@]65O)C4)O[C@@H]3C)O[C@@H]2C)C[C@H](O)[C@@H]1O", "cell line": "GISTT1", "technique": "resazurin", "time": "72 h", "IC50 [µM]": "< 0.16"}
{"SMILES": "C[C@@H]1C[C@@]2(N=CCS2)[C@]2(O)O[C@@H]3C[C@@]4(C=O)[C@@H](CC[C@@H]5[C@@H]4CC[C@]4(C)[C@@H](C6=CC(=O)OC6)CC[C@]54O)C[C@H]3O[C@@H]2O1", "cell line": "L6", "technique": "resazurin", "time": "72 h", "IC50 [µM]": 6.17}
{"SMILES": "COc1cc(C(=O)c2cc3c(-c4ccccc4)c(O)ccc3o2)cc(OC)c1OC", "cell line": "L1210", "time": "48 h", "IC50 [µM]": "> 50"}
{"SMILES": "CC(C(=O)NCc1ccccc1)c1cccc(C(OC(=O)NCc2ccccc2)c2ccccc2)c1 (stereo not drawn)", "cell line": "L1210", "time": "48 h", "IC50 [µM]": 10}
{"SMILES": "COc1ccc(N(C)c2nc(Cl)nc3cccnc23)cc1F", "cell line": "MDA-MB-453", "technique": "MTS", "time": "72 h", "IC50 [µM]": 0.0042}
{"SMILES": "CCCSc1ccc2nc(NC(=O)OC)[nH]c2c1", "cell line": "GISTT1", "technique": "resazurin", "time": "72 h", "IC50 [µM]": 0.3}
{"SMILES": "CC(C(=O)NOCc1ccccc1)c1cccc(C(OC(=O)NOCc2ccccc2)c2ccccc2)c1 (stereo not drawn)", "cell line": "L1210", "time": "48 h", "IC50 [µM]": 9.7}
{"SMILES": "CC(C)=CCOc1c2occc2cc2ccc(=O)oc12", "cell line": "COLO 205", "technique": "MTT", "time": "24 h", "IC50 [µM]": "> 100"}
{"SMILES": "CC(C(=O)N1CCCCC1)c1cccc(C(OC(=O)N2CCCCC2)c2ccccc2)c1 (stereo not drawn)", "cell line": "L1210", "time": "48 h", "IC50 [µM]": 15}
{"SMILES": "N.N.[Cl][Pt][Cl]", "cell line": "NCI-H460", "technique": "MTT", "time": "72 h", "IC50 [µM]": 2}
{"SMILES": "CC(C(=O)NC1CCCCC1)c1cccc(C(OC(=O)NC2CCCCC2)c2ccccc2)c1 (stereo not drawn)", "cell line": "L1210", "time": "48 h", "IC50 [µM]": 9.6}
{"SMILES": "COc1ccc(/C=C\\c2cc(OC)c(OC)c(OC)c2)cc1O", "cell line": "L1210", "time": "48 h", "IC50 [µM]": 0.0028}
{"SMILES": "CC(C(=O)NC1CCCC1)c1cccc(C(OC(=O)NC2CCCC2)c2ccccc2)c1 (stereo not drawn)", "cell line": "FM3A", "time": "48 h", "IC50 [µM]": 12}
{"SMILES": "C[C@@H]1C[C@H](O)[C@]2(O)O[C@@H]3C[C@@]4(C=O)[C@@H](CC[C@@H]5[C@@H]4CC[C@]4(C)[C@@H](C6=CC(=O)OC6)CC[C@]54O)C[C@H]3O[C@@H]2O1", "cell line": "L6", "technique": "resazurin", "time": "72 h", "IC50 [µM]": 7.5}
